PvdQ acylase – P. aeruginosa PvdQ acylase inhibitors, primary screen, biochemical, fluorescence, plate reader and imaging, single point; PvdQ acylase [Pseudomonas aeruginosa LESB58]; purified PvdQ acylase; inhibition, % at 10 µM; 340,000 compounds, 0.063% hits; AID 488965, 2010; in the data active = inhibition above about 30%, passing the limit was not always enough;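 note: 0% = vehicle neutral wells and 100% = reference inhibitor wells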
Xi reactivation – activators of inactive X chromosome reactivation, primary screen, imaging, XiGFP fibroblasts, GFP high-content imaging, set 2; 360,000 compounds, 0.055% hits; activation, % at 7.58 µM; XiGFP mouse fibroblasts, % GFP-positive cells imaging, 3 d; cells co-treated with 5-aza-dC sensitizer; scaled so ellipticine positive control = 100%;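 active = mean normalized replicate activation at least 10% and every replicate at or above 10%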;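 note: 0% = median of on-plate neutral control wells and 100% = ellipticine 6 µM median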
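Material: XiGFP fibroblasts, SV40-immortalized. Buffer or medium: DMEM plus 5-aza-dC sensitizer. Compound: single concentration per compound, delivered by pin transfer. Times: 3 days compound exposure. Controls: ellipticine 6 µM.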
SR-BI uptake up – activators of SR-BI mediated DiI-HDL uptake, primary screen, ldlA[mSR-BI] CHO cells, DiI fluorescence; 3 h; 100 = double the neutral-control signal; activation, % at 12.5 µM; AID 504775, 2011; 320,000 compounds, 0.096% hits;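 active = mean replicate activation of at least 60% and every replicate at or above 60%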;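 note: 0% = median plate neutral-control signal and 100% = twice that signal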
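system = CHO ldlA[mSR-BI] cells, LDL receptor-null, SR-BI overexpressing | medium = Ham's F12 with 0.5% BSA, HEPES 25 mM, pH 7.4 | probe or stimulus = DiI-HDL 10 µg/mL | compound dosing = single-point compound dose | incubation = compound exposure 3 h, 37 °C | technique = DiI fluorescence, bottom read | read-out = cell-associated DiI fluorescence as measure of HDL uptake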
rRNA inh HTS – reduced GFP signal of wild-type E. coli, primary screen, bacterial rRNA inhibitor project, GFP/RFP fluorescence, OD600, single point; 350,000 compounds, 1.6% hits; E. coli WT GFP vs humanized-ribosome RFP mutants, 24 h; hits give low values; DMSO median 0, no signal -100; AID 720706, 2013; GFP signal change (wild-type ribosome), % (test concentration not listed);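 active = significant combined selectivity score with lowered wild-type GFP, culture density cut under 30%, mutant RFP and density less affected; inactive = any of these conditions unmet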
dFosB activator – activators of delta FosB homodimer, primary screen, biochemical, fluorescence polarization, TAMRA-CDK5 oligo, single point; Protein FosB (Mus musculus), P13346; purified delta FosB; percent of positive-control signal above neutral wells; 340,000 compounds, 0.99% hits; activation, % at 25 µM;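 active = mean activation above about 17%, with every replicate also reaching it, limit read from the data, passing the limit was not always enough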
SR-BI DiI inh – inhibitors of SR-BI mediated HDL lipid uptake, primary screen, ldlA[mSR-BI] cells, fluorescence, single point; Scavenger receptor class B member 1 (Mus musculus), Q61009; ldlA[mSR-BI] CHO cells, DiI-HDL uptake fluorescence, 3 h; inhibition, % at 12.5 µM; 320,000 compounds, 0.96% hits; AID 488896, 2010;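 active = mean replicate inhibition of at least 70% and a set share of replicates each scoring 70 or more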;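 note: 0% = median of neutral control wells and 100% = median of positive control wells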
Target sequence (Q61009 whole entry, looked up): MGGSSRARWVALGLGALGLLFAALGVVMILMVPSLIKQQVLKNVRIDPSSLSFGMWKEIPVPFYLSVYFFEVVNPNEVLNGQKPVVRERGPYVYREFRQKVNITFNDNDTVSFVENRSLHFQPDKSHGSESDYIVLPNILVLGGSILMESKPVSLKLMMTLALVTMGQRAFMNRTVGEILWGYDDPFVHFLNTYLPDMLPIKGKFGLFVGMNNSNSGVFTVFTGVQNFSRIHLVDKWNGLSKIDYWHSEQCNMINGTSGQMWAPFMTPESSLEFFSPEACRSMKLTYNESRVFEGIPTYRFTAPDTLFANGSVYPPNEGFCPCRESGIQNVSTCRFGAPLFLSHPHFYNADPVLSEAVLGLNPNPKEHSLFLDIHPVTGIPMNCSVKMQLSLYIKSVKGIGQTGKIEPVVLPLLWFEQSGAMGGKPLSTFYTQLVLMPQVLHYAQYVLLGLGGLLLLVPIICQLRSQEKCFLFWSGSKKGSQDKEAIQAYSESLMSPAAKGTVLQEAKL
The depositor's hits bear a star; u = inconclusive; x = no result shown. Only some compounds are listed: those with a hit (about 2.6% of all), similar ones and a draw of the others.

SMILES	PvdQ acylase	Xi reactivation	SR-BI uptake up	rRNA inh HTS	dFosB activator	SR-BI DiI inh
CCOc1cc(/C=C/C(=O)OCC(=O)NC2CCS(=O)(=O)C2)ccc1OCc1ccccc1 (stereo unspecified)	2	1	-73	-28*	-2	73*
COc1ccccc1NC(=O)CCNC(=O)Cn1ccc2ccccc2c1=O	-6	x	0	4	4	0
COc1ccc(C(=O)N2CCCC(CNC(=O)c3ccc(F)cc3)C2)cc1OC (stereo unspecified)	-15	0	26	11	0	-26
CCCCc1c(O)nc(SCC(=O)c2ccccc2)n(-c2ccccc2)c1=O	-5	0	-1	-18*	-2	1
COc1cc(C(=O)Nc2cccc(NC(=O)c3cccs3)c2)cc(OC)c1OC	-9	0	-78	-15	-14	78*
COc1ccc(-c2nc(C#N)c(NCc3cccnc3)o2)cc1OC	-13	x	3	x	-8	-3
CC1CCCCC1NC(=O)CCn1c(=S)[nH]c2ccccc2c1=O (stereo unspecified)	x	0	x	11	x	x
CC1CC(C)(C)NC(=S)N1CCCC(=O)Nc1ccc(Br)cc1 (stereo unspecified)	1	0	6	-37*	-2	-6
N#CC1=C(Nc2ccccc2Cl)SC(c2ccccc2O)NC1=O (stereo unspecified)	-1	0	1	-27*	-7	-1
O=C(NCCc1ccc(F)cc1)c1cccc(NC(=O)c2ccccc2)c1	-1	0	-61	-22*	-2	61
O=C(Cn1cnc2ccccc2c1=O)Nc1nnc(C2CC2)s1	-6	0	9	x	8	-9
COC(=O)C[C@@H]1CC[C@@H]2[C@H](COC[C@H](O)CN2S(=O)(=O)c2ccc(F)cc2)O1	x	0	x	2	x	x
COc1cccc(/C=N/NC(=O)c2ccc(COc3ccc(Cl)cc3Cl)o2)c1	-8	x	-53	x	-1	53
Cc1c(C(=O)O)sc2nc(-c3cccs3)cc(C(F)(F)F)c12	3	1	x	-61	-18	x
O=C(C[C@@H]1CC[C@H](NC(=O)Nc2ccc(C(F)(F)F)cc2)[C@H](CO)O1)NCCN1CCCC1	x	0	x	-5	x	x
CN1CCN(c2ccc([N+](=O)[O-])cc2NC(=O)c2ccccc2)CC1	0	x	-26	x	5	26
Cc1ccc(CNC(=O)Cn2nnc(C(=O)Nc3cccc(C)c3C)c2N)cc1	-19	0	5	1	6	-5
CCOC(=O)/C=c1\s/c(=C\c2c(OCC)ccc3ccccc23)c(=O)n1CC(=O)NCC1CCCO1 (stereo unspecified)	-8	x	-91	x	0	91*
COc1ccc(-c2cn3c(C)c(C(=O)Nc4cc(NC(C)=O)ccc4OC)sc3n2)cc1	-8	x	-75	x	-12	75*
Cc1ccc(NC(=O)c2ccc(Cl)c(NC(=O)c3cccs3)c2)cc1	-6	0	-53	-37*	-5	53
NC(=S)N/N=C/c1ccc(-c2cc(Cl)c(Cl)cc2Cl)o1	-14	0	-82	-27	3	82*
OC(c1ccccc1)(c1nc(-c2cc3ccccc3o2)cs1)C(F)(F)F (stereo unspecified)	x	0	x	-38*	x	x
COc1ccc2cc(C)c3nnc(SCC(=O)Nc4cc(OC)c(OC)cc4C(=O)O)n3c2c1	u	0	11	16	0	-11
CCCC(=O)Nc1ccc2c(c1)OC[C@H](C)N(C(=O)CN(C)C)C[C@H](C)[C@@H](OC)CN(C)C2=O	x	0	x	4	x	x
Cc1cccc(-n2c(-c3ccc(Br)o3)n[nH]c2=S)c1	3	0	6	-20*	-3	-6
SMILES	PvdQ acylase	Xi reactivation	SR-BI uptake up	rRNA inh HTS	dFosB activator	SR-BI DiI inh
COc1ccc(OC)c(Nc2nc(-c3sc(NC(=O)CC(C)C)nc3C)cs2)c1	-11	0	-76	12	-6	76*
CCOc1cc(CNc2ccc(OC)cc2)cc(Br)c1OCC(=O)NC(C)(C)C	-12	x	-50	-25*	-10	50
CCc1c(O)nc(SCC(=O)Nc2nc3ccccc3s2)n(C2CCCCC2)c1=O	-10	0	10	-17*	-3	-10
Cc1cc(C)c(NC(=O)Cn2cnc3c(oc4ccccc43)c2=O)c(C)c1	-21	0	11	8	52*	-11
C=CCn1c(SCC(=O)N(CC)C2CCS(=O)(=O)C2)nc2sc3c(c2c1=O)CCC3 (stereo unspecified)	-5	137*	-7	4	-13	7
CCO[C@H]1OC(C(=O)N2CCN(Cc3ccccc3)CC2)=C[C@@H](c2ccc(C(F)(F)F)cc2)[C@@H]1CCCO	4	0	-25	-44	6	25
COc1cccc(/C=N\NC(=O)c2ccc(Cn3cc(Br)c([N+](=O)[O-])n3)o2)c1O	-1	0	-101	-20	24*	101*
CCOC(=O)c1c(C)[nH]c(C)c1C(=O)COC(=O)c1cccc(C)c1O	-8	x	11	x	-3	-11
O=C(NCCc1ccc(C(F)(F)F)cc1)C1CCC(=O)N(CCCc2ccccc2)C1 (stereo unspecified)	-11	0	-13	-46*	-23	13
CN1C(=O)c2cc(NC(=O)Nc3cccc(Cl)c3)ccc2OC[C@H]2O[C@H](CC(=O)NCCc3ccncc3)CC[C@H]21	x	0	x	-5	x	x
CN(Cc1ccc(Cl)cc1)C(=O)c1ccc(S(=O)(=O)NCc2ccco2)cc1	-7	0	-9	5	-9	9
CCCc1ccc(OCc2ccc(C(=O)OC)o2)c(OC)c1	-5	x	-13	-19*	-11	13
C[C@H](CO)N1C[C@H](C)[C@H](CN(C)S(=O)(=O)c2cn(C)cn2)OCCCC[C@H](C)Oc2ccc(NC(=O)NC3CCCCC3)cc2C1=O	x	0	x	0	x	x
Cn1nc(C(=O)Nc2ccc(Cl)cc2)cc1C(=O)Nc1ccc(Cl)cc1	-10	0	x	17	8	x

Assay outcomes as filed in PubChem.
